# Source: PubChem BioAssay AID493160 (Sanford-Burnham Center for Chemical Genomics, 2011)
# Among all 340,000 compounds or so, about 540 (0.16%) were called active.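 The calls were made as follows: active = inhibition above about 35% when tested at 20 µM (limit read from the data); inactive = the rest.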 The sample as a whole holds a higher share of actives than the screen did.
# Target: Hexokinase HKDC1 (Homo sapiens) (UniProt Q2TB90)
# Assay: HKDC1 hexokinase inhibitors, primary screen, biochemical, fluorescence, uHTS (AID 493160);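 also: plate controls were DMSO wells with enzyme for no effect and DMSO wells lacking enzyme for full effect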
# Conditions: recombinant HKDC1, G6PDH/diaphorase resazurin coupled fluorescence; at 20 µM; hits give high values
# How it was run: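 Material – in-house recombinant HK5 (HKDC1) enzyme · Quantity – HKDC1 at 5 µg/mL · Buffer or medium – pH 8.0 Tris buffer with 10 mM MgCl2 · Reagent – glucose with 1 mM ATP · Dosing – single 20 µM dose · Times – reaction time 90 min, room temperature, protected from light · Technique – resorufin fluorescence at 613 nm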
# Sequence of Hexokinase HKDC1 (Homo sapiens) (Q2TB90 whole entry, looked up): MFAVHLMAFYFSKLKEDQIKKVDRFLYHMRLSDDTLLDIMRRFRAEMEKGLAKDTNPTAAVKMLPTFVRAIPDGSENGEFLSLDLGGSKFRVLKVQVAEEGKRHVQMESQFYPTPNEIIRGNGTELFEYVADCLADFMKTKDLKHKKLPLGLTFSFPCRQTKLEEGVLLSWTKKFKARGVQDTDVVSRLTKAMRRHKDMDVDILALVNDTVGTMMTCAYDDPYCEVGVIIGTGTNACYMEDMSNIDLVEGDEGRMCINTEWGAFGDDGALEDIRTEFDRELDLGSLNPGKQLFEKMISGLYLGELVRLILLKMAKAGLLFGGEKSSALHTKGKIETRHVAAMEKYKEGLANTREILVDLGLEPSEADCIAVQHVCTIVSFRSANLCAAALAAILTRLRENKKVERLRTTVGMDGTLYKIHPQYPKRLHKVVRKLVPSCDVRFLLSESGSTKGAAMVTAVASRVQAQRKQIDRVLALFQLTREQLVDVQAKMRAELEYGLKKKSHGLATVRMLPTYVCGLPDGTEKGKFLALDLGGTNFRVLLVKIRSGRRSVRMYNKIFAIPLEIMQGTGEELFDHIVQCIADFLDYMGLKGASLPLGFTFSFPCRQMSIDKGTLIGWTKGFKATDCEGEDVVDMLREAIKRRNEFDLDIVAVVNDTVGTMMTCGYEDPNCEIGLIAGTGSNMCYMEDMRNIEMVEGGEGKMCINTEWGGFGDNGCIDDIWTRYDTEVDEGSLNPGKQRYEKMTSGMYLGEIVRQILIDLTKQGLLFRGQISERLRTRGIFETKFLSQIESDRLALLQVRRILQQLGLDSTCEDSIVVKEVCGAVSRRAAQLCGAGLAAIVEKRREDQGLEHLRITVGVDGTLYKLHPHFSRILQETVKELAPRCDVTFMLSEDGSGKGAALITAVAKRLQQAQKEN
row,SMILES,inhibition
1,CCOC(=O)CSc1nncc2ccc(OC)c(OC)c12,-9.31% (inactive)
2,O=C(/C=C(O)/C=C/c1ccc(O)cc1)/C=C/c1ccc(O)cc1,5.34% (inactive)
3,CC(NC(=O)c1ccccc1)C(=O)Nc1ccccc1 (stereo unspecified),-6.92% (inactive)
4,O=C(Nc1cc(S(=O)(=O)N2CCOCC2)ccc1Cl)c1cc(=O)c2ccccc2o1,12.4% (inactive)
5,CCCCN(C(=O)c1ccc2ccccc2c1)c1c(N)n(CCCC)c(=O)[nH]c1=O,-1.92% (inactive)
6,CC1CCCC(NC(=O)COC(=O)[C@@H]2CC(O)CN2S(=O)(=O)c2ccc3c(c2)OCCO3)C1C (stereo partly specified),-2.96% (inactive)
7,O=c1[nH]n2c(-c3ccccc3)nc(O)c2c2ccccc12,-18.8% (inactive)
8,COC(=O)[C@H](Cc1ccccc1)NC(=O)Nc1ccc(S(N)(=O)=O)cc1,1.79% (inactive)
9,O=C1COc2ccc(S(=O)(=O)Nc3ccc(OC(F)(F)F)cc3)cc2N1,2.53% (inactive)
10,Cc1nc2nc(COc3ccccc3)[nH]n2c(=O)c1C,0.17% (inactive)
11,CC1(C)OC(=O)C(=CSc2ccc(C(C)(C)C)cc2)C(=O)O1,-2.23% (inactive)
12,CCC1SC2=NCCN2C1(O)c1ccc(Cl)cc1 (stereo unspecified),10.4% (inactive)
13,Cc1ccsc1C(=O)OCC(=O)c1cc(C)n(CC2CCCO2)c1C (stereo unspecified),1.95% (inactive)
14,CCCCn1nnnc1NCc1cc(OC)c(OC)c(OC)c1,10.4% (inactive)
15,Cc1nnnn1/C(=C\c1ccccc1)C(=O)OCC(=O)N1CC2(C)CC1CC(C)(C)C2 (stereo unspecified),-1.75% (inactive)
16,N#CCSc1nc2ccc(N3CCOCC3)cc2c(=O)n1CCc1ccccc1,10.5% (inactive)
17,O=C(NC1=CC(=O)c2ccccc2C1=O)c1ccccc1,54.1% (active)
18,Cc1nn(C)cc1S(=O)(=O)N1CCN(c2ccc(F)cc2)CC1,-0.86% (inactive)
19,COc1cc(/C=C/C(=O)OCC(=O)N2CCOCC2)ccc1OCC#N,-1.34% (inactive)
20,CC12CN(NC(=O)c3ccc(Cl)cc3)C3(C#N)CC1CCC23C (stereo unspecified),-3.27% (inactive)
21,Cc1onc(-c2ccc(Cl)cc2)c1-c1ccnn1S(=O)(=O)c1ccc(Cl)cc1,0.4% (inactive)
22,COc1ccc(CCNc2nc3ccc(C)cc3n3cnnc23)cc1OC,8.2% (inactive)
23,CCc1cc(CNC(=O)CC2C(=O)NCCN2CC2CCCCC2)on1 (stereo unspecified),-15.1% (inactive)

row,SMILES,inhibition
1,C/C=C/c1ccc(OCC(=O)NNC(=O)CN(C)S(=O)(=O)c2ccc(C)cc2)c(OC)c1,0.23% (inactive)
2,CC(=O)N1CC(=O)N(CC(=O)Nc2ccc(Br)cc2)C1=S,-1.64% (inactive)
3,CCCc1nc2oc3c(OCC)ncnc3c2c2c1COC(C)(C)C2,37.7% (active)
4,O=C(CSc1cccc[n+]1[O-])c1ccc(-c2ccccc2)cc1,-4.64% (inactive)
5,COc1nnc(-c2ccc(C)c(S(=O)(=O)N(C)C)c2)c2ccccc12,-2.23% (inactive)
6,CC1Cc2ccccc2N1S(=O)(=O)c1cccc(C(=O)OCC(=O)N2CCOCC2)c1 (stereo unspecified),-4.82% (inactive)
7,COc1cc(CO)ccc1OCC(=O)Nc1cccc2ccccc12,-1.93% (inactive)
8,C=CC[C@@H](CC(=O)N[C@@H](CO)Cc1ccccc1)C(=O)N[C@H](COC(=O)[C@H](CC=C)CC(=O)OC(C)(C)C)Cc1ccccc1,-4.61% (inactive)
9,Cc1ccnc(SCC(=O)Nc2cccc(S(=O)(=O)N3CCOCC3)c2)n1,0.74% (inactive)
10,COc1ccc(C(C)C)cc1S(=O)(=O)Nc1ncn[nH]1,-3.49% (inactive)
11,O=C(NCc1ccc2c(c1)OCO2)c1c(O)nc2sccn2c1=O,6.57% (inactive)
12,NS(=O)(=O)c1ccc(CCNC(=O)c2nc(CS(=O)(=O)c3ccc(Cl)cc3)no2)cc1,4.98% (inactive)
13,CC1CC(C)CN(C(=O)CSc2nnc(CSc3ncccn3)n2C)C1 (stereo unspecified),-4.12% (inactive)
14,O=S(N1CCCCCC1)C12CC3CC(CC(C3)C1)C2 (stereo unspecified),-7.44% (inactive)
15,O=C(Cc1ccc(NC(=O)C2CCCN(C(=O)C3CCCCC3)C2)cc1)Nc1cccc(C(=O)N2CCCCC2)c1 (stereo unspecified),-3.33% (inactive)
16,O=Cc1cn(-c2ccccc2)nc1-c1ccccn1,-7.78% (inactive)
17,Cc1cc(Cl)ccc1NC(=S)N1CCC(C(N)=O)(N2CCCCC2)CC1,-7.07% (inactive)
18,COCCNC(=O)c1ccc(-n2c(SCc3cccnc3)nc3ccccc3c2=O)cc1,-1.32% (inactive)
19,CCc1c(Nc2ccccc2Cl)nc(N)[nH]c1=O,-5.05% (inactive)
20,COc1ccc2c(c1)C(SCC(=O)NCc1ccccc1)CC(C)(C)O2 (stereo unspecified),3.48% (inactive)
21,Cc1cccc(-n2ncc3c(=O)[nH]c(SCC(=O)Nc4cc(C)on4)nc32)c1,-3.1% (inactive)
22,CCOC(=O)C(C)n1cnc2scc(-c3ccc(C)c(C)c3)c2c1=O (stereo unspecified),-0.93% (inactive)
23,O=C(C[C@H]1C/C=C\C[C@@H](NC(=O)OCC2c3ccccc3-c3ccccc32)C(=O)O[C@@H](c2ccccc2)CNC1=O)N[C@H](CO)Cc1ccccc1,-0.6% (inactive)
